Data: ChEMBL document CHEMBL1136766, “Design, synthesis, and biological evaluation of new inhibitors of the endocannabinoid uptake: comparison with effects on fatty acid amidohydrolase” (J Med Chem, 2003)
pIC50, pKi: −log10 of the molar value.

Experiments:
Cannabinoid receptor 1 = Cannabinoid receptor 1 (Rattus norvegicus, UniProt P20272); test: Binding affinity against G protein coupled Cannabinoid receptor 1 using [3H]WIN-55212-2 in rat cerebellum membranes; assay type: cell membranes, Membrane
Sequence of Cannabinoid receptor 1 (P20272 whole entry): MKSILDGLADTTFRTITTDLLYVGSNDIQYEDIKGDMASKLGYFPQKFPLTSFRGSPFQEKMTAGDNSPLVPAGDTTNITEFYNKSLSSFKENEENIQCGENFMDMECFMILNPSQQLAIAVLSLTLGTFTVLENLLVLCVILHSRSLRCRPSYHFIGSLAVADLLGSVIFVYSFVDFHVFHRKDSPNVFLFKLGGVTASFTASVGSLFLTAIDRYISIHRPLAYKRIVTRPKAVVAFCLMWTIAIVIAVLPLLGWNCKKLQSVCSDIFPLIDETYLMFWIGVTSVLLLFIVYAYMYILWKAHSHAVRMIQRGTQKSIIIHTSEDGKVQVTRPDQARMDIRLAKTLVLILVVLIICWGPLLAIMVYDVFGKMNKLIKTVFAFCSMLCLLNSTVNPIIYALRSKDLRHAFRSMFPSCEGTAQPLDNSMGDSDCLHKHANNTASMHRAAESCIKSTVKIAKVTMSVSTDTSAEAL
Outline: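 Rat cerebellum membranes washed in 50 mM Tris-HCl pH 7.4, resuspended at about 2 mg/mL protein. Incubated 90 min at 30 °C with 0.5 nM [3H]WIN55212-2 plus competitor in Tris/EDTA/MgCl2/5 mg/mL BSA buffer. Nonspecific binding defined with 10 µM SR141716A. Bound ligand separated by GF/C filtration and counted by scintillation. IC50 from curve fit, Ki by Cheng-Prusoff. Two to four experiments in triplicate.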

Cannabinoid receptor 2 = Cannabinoid receptor 2 (Homo sapiens, UniProt P34972); test: Binding affinity against G protein coupled human Cannabinoid receptor 2 using [3H]CP-55940 in HEK293 EBNA transfected cells; assay type: cell-based
Sequence of Cannabinoid receptor 2 (P34972 whole entry): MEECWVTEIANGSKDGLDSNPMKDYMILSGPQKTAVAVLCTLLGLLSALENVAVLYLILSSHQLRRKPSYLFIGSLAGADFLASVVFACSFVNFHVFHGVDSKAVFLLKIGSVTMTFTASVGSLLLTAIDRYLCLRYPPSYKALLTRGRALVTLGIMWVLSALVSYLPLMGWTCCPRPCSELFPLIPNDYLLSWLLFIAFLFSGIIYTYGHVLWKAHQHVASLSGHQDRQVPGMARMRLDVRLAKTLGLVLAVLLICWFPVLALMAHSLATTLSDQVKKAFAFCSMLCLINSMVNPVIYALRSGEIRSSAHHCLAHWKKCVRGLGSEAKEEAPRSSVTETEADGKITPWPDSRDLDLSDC
Outline: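 Incubated 90 min at 30 °C with 0.3 nM [3H]CP55940 plus competitor. Filtered and counted by scintillation. IC50 from curve fit, Ki by Cheng-Prusoff. Two to four experiments in triplicate.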

[1] = target: T1, Fatty-acid amide hydrolase 1 (Rattus norvegicus, UniProt P97612); test: Inhibition of fatty acid amide hydrolase (FAAH) was determined using rat brain homogenates as the enzyme source and [3H]anandamide as substrate; assay type: tissue-based
T1 sequence (P97612 whole entry): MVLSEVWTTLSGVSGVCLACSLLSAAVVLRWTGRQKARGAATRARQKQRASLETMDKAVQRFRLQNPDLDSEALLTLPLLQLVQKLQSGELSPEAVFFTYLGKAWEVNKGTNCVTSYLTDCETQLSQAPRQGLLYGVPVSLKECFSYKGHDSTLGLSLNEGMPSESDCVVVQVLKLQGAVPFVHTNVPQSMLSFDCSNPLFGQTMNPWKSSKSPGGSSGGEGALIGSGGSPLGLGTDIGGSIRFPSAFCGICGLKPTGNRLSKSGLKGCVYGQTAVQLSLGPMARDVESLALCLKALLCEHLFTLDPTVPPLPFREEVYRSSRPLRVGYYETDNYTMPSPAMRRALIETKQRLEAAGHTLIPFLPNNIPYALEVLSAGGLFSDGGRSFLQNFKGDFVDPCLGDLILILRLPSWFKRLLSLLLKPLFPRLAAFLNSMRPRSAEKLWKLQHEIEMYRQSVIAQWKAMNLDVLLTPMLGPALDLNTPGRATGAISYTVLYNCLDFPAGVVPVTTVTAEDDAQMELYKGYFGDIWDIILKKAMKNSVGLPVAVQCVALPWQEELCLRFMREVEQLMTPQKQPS
Outline: (§1)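 Rat brain homogenate without cerebellum, in 10 mM Tris-HCl/1 mM EDTA pH 7.6, incubated 10 min at 37 °C with compound (ethanol carrier). Substrate: anandamide 2 µM final with trace [3H]anandamide labelled in the ethanolamine, plus BSA. Stopped on ice with chloroform/methanol; [3H]ethanolamine in the aqueous phase counted. Eight concentrations from 0.5 to 100 µM, at least three experiments.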

[2] = target: T2, Fatty-acid amide hydrolase 1 (Rattus norvegicus) (UniProt P97612); test: Inhibition of fatty acid amide hydrolase (FAAH) in rat brain homogenates; assay type: tissue-based; outline: as §1
T2 sequence (whole entry): T1 sequence (P97612 whole entry)

Homo sapiens [3] = organism: Homo sapiens; test: Maximum Inhibition of anandamide transport(ANT) was determined against human lymphoma U937 cell at a dose of 50 uM; assay type: functional, U-937
Outline: (§2)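 U937 cells (10^6/mL, RPMI 1640) preincubated 10 min at 37 °C with inhibitor, highest concentration tested 50 µM. Then [3H]anandamide 0.45 nM plus cold anandamide (100 nM final) added for 7 min. Stopped by GF/C filtration and washed with Krebs-HEPES; radioactivity counted. Nonspecific uptake measured at 4 °C. IC50 by curve fit; maximum inhibition is the % inhibition at 50 µM.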

[4] = target: T2, Fatty-acid amide hydrolase 1 (Rattus norvegicus); test: Maximum Inhibition of fatty acid amide hydrolase (FAAH) was determined using rat brain homogenates at 100 uM
Outline: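 Rat brain (minus cerebellum) homogenate in 10 mM Tris-HCl, 1 mM EDTA, pH 7.6, incubated 10 min at 37 °C with test agent or ethanol carrier. Substrate: 2 µM final anandamide with trace [3H]anandamide (ethanolamine label), 1% fatty acid free BSA. Stopped on ice plus chloroform/methanol. Aqueous-phase [3H]ethanolamine counted by scintillation. Inhibition read at 100 µM where IC50 fit failed.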

[5] = target: Transient receptor potential cation channel subfamily V member 1 (Rattus norvegicus, UniProt O35433); test: Binding affinity against vanilloid receptor 1 (VR1) using [3H]RTX in rat spinal cord membranes; assay type: cell membranes, Membrane
Sequence of Transient receptor potential cation channel subfamily V member 1 (O35433 whole entry): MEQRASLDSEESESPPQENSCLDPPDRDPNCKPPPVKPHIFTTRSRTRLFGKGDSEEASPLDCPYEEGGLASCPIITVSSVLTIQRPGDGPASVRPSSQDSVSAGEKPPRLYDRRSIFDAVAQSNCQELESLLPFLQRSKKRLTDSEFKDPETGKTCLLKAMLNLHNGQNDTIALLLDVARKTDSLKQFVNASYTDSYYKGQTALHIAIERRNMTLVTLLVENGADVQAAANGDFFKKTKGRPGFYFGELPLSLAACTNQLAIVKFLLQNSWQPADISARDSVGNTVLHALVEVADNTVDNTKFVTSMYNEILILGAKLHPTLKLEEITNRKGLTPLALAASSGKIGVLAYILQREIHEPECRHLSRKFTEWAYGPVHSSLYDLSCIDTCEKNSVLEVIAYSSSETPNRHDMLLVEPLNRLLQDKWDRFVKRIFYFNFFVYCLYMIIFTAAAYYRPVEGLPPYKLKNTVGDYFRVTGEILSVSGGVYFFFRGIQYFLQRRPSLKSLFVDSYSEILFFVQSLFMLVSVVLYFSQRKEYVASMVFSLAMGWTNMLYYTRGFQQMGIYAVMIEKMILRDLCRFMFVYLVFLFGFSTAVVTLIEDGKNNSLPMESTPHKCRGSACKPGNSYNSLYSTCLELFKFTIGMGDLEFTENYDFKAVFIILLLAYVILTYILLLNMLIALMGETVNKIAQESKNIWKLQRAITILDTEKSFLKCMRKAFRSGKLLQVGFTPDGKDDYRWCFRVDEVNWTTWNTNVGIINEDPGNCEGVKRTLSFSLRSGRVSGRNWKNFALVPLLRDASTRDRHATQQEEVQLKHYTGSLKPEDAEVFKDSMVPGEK
Outline: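 Rat spinal cord membranes (about 1 mg/mL protein) in HEPES/sucrose buffer pH 7.4 with 0.25 mg/mL BSA. Incubated 60 min at 37 °C with 25 pM [3H]RTX plus competitor; nonspecific binding defined with 1 µM RTX. Stopped on ice, α1-acid glycoprotein added, membranes pelleted and counted. Ki by Cheng-Prusoff. Two to four experiments in triplicate.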

Homo sapiens [6] = organism: Homo sapiens; test: Inhibition of [3H]anandamide transport(ANT) in human lymphoma U937 cell; assay type: functional; details: U-937; outline: as §2

| Structure (SMILES) | pKi (Cannabinoid receptor 1) | pKi (Cannabinoid receptor 2) | pIC50 [1] | Max inhibition [2] [%] | Max inhibition (Homo sapiens [3]) [%] | Max inhibition [4] [%] | pKi [5] | pIC50 (Homo sapiens [6]) |
| --- | --- | --- | --- | --- | --- | --- | --- | --- |
| CCCCC/C=C\C/C=C\C/C=C\C/C=C\CCCC(=O)OCc1ccsc1 | < 5.30 | < 5.30 | 4.08 | 100 | >85 | – | – | – |
| CCCCC/C=C\C/C=C\C/C=C\C/C=C\CCCC(=O)OCc1ccoc1 | < 5.30 | < 5.30 | 3.99 | 100 | >85 | – | – | – |
| CCCCC/C=C\C/C=C\C/C=C\C/C=C\CCCC(=O)OC(C)c1ccco1 (centres undefined) | < 6.00 | < 6.00 | < 3.92 | – | 70 | 45 | < 5.30 | – |
| CCCCC/C=C\C/C=C\C/C=C\C/C=C\CCCC(=O)OCc1ccco1 | < 5.30 | < 5.30 | 4.28 | 100 | >85 | – | – | – |
| CCCCC/C=C\C/C=C\C/C=C\C/C=C\CCCC(=O)Nc1ccc(O)cc1 | – | – | 5.43 | 100 | >85 | – | – | – |
| CCCCC/C=C\C/C=C\C/C=C\C/C=C\CCCC(=O)NCc1ccsc1 | < 6.00 | < 6.00 | 4.92 | 76 | >85 | – | < 5.30 | 5.30 |
| CCCCC/C=C\C/C=C\C/C=C\C/C=C\CCCC(=O)NCCc1cccs1 | 5.52 | < 6.00 | 3.99 | 100 | >85 | – | < 5.30 | 4.72 |
| CCCCC/C=C\C/C=C\C/C=C\C/C=C\CCCC(=O)OCCc1ccsc1 | < 6.00 | < 5.30 | 4.55 | 100 | 75 | – | < 5.30 | 4.59 |
| CCCCC/C=C\C/C=C\C/C=C\C/C=C\CCCC(=O)NCC1CCCO1 (centres undefined) | < 5.30 | < 5.30 | 4.36 | 47 | >85 | – | – | – |
| CCCCC/C=C\C/C=C\C/C=C\C/C=C\CCCC(=O)NCc1cccs1 | – | < 5.00 | 3.95 | 100 | >85 | – | – | – |
| CCCCC/C=C\C/C=C\C/C=C\C/C=C\CCCC(=O)OCC1CCCO1 (centres undefined) | < 5.30 | < 5.30 | < 3.92 | 23 | >85 | – | – | – |
| CCCCC/C=C\C/C=C\C/C=C\C/C=C\CCCC(=O)OCC1CCOC1 (centres undefined) | < 5.30 | < 5.00 | 3.95 | 100 | >85 | – | – | – |
| CCCCC/C=C\C/C=C\C/C=C\C/C=C\CCCC(=O)SCc1ccco1 | < 5.30 | < 5.30 | < 3.92 | 36 | >85 | – | < 5.30 | 5.05 |
| CCCCC/C=C\C/C=C\C/C=C\C/C=C\CCCC(=O)NCc1ccco1 | < 5.30 | < 5.30 | 4.47 | 100 | >85 | – | – | – |
| CCCCC/C=C\C/C=C\C/C=C\C/C=C\CCCC(=O)NCCc1ccsc1 | < 6.00 | < 6.00 | – | – | 60 | – | > 5.30 | 5.89 |
| CCCCC/C=C\C/C=C\C/C=C\C/C=C\CCCC(=O)OCCc1cccs1 | < 6.00 | < 5.30 | 4.62 | 68 | >85 | – | < 5.30 | 4.92 |
| CCCCC/C=C\C/C=C\C/C=C\C/C=C\CCCC(=O)OCc1cccs1 | < 5.30 | < 5.30 | 4.92 | 80 | – | – | – | – |
| CCCCC/C=C\C/C=C\C/C=C\C/C=C\CCCC(=O)NC(C)Cc1ccsc1 (centres undefined) | < 6.00 | < 6.00 | < 3.92 | 37 | 78 | – | > 5.30 | 4.68 |
| CCCCC/C=C\C/C=C\C/C=C\C/C=C\CCCC(=O)NCCc1ccoc1 | < 6.00 | 6.40 | – | – | >85 | – | < 5.30 | 5.48 |
| CCCCC/C=C\C/C=C\C/C=C\C/C=C\CCCC(=O)NCc1cccn1C | – | – | – | – | >85 | – | – | – |
| CCCCC/C=C\C/C=C\C/C=C\C/C=C\CCCC(=O)NC(C)Cc1cccs1 (centres undefined) | < 6.00 | < 6.00 | 4.82 | 36 | 66 | – | > 5.30 | 4.66 |
| CCCCC/C=C\C/C=C\C/C=C\C/C=C\CCCC(=O)NC(C)c1ccco1 (centres undefined) | < 5.30 | < 5.30 | 4.44 | 75 | >85 | – | < 5.30 | 4.68 |
| CCCCC/C=C\C/C=C\C/C=C\C/C=C\CCCC(=O)N(Cc1cccs1)Cc1cccs1 | < 6.00 | < 6.00 | – | – | >85 | – | < 5.30 | 4.80 |
| CCCCC/C=C\C/C=C\C/C=C\C/C=C\CCCCNCc1ccoc1 | < 6.00 | < 6.00 | 4.54 | 57 | >85 | – | < 5.30 | – |
| CCCCC/C=C\C/C=C\C/C=C\C/C=C\CCCC(=O)NCc1ccoc1 | 5.33 | – | 4.52 | 100 | >85 | – | – | – |
